{
  "source": "ChEMBL document CHEMBL5661972",
  "about": "“In vitro biological activity of a novel small-molecule inhibitor of polo-like kinase 1” (Mol Cancer Ther, 2007)",
  "key": {"NCI-H460 [1]": {"test_system": "NCI-H460", "assay": "Induction of cell cycle arrest in human NCI-H460 cells assessed as accumulation of cells at Sub-2N phase at 1 micromol/L incubated for 24 hrs by propidium iodide staining based flow cytometry analysis (reference value: 4.0 %)", "assay_type": "functional", "conditions": "dose 1 µmol/L, at 1 µM"}, "[2]": {"assay": "Selectivity ratio of IC50 for cytotoxicity against human HDF cells to IC50 for antiproliferative activity against human HCT-116 cells", "assay_type": "toxicity, cell-based", "conditions": "HDF cells versus HCT-116 cells"}, "NHDF [3]": {"test_system": "NHDF", "assay": "Cytotoxicity against human HDF cells assessed as outgrowth of cells at 0.37 to 3.3 micromol/L incubated for 72 hrs by methylene blue staining based analysis", "assay_type": "toxicity, cell-based", "conditions": "dose 0.37-3.3 µmol/L", "summary_of_the_method": "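HDF seeded at 1,300 and H460 at 600 per well in 96-well plates. After 24 h, exposed to vehicle (0.3% DMSO) or compound at 0.37–30 μmol/L for 72 h. Wells were then washed with PBS and refed with drug-free medium containing gentamicin. Regrowth was followed by methylene blue staining at set time points over 13 days in total.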"}, "NCI-H460 [4]": {"test_system": "NCI-H460", "assay": "Induction of apoptosis in human NCI-H460 cells assessed as increase in caspase-3 activity at 5 micromol/L measured after 46 hrs using AcDEVD-[…] fluorogenic peptide as substrate by plate reader analysis", "assay_type": "functional, cell-based", "conditions": "dose 5.0 µmol/L", "summary_of_the_method": "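H460 cells seeded at 320,000 per well in six-well plates and given 5 μmol/L for 7 to 72 h. Lysates made in Tris/phosphate buffer, pH 7.5, with Triton X-100. Cleavage of Ac-DEVD-[…] measured by fluorescence, excitation 380 nm, emission 420–460 nm.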"}, "NCI-H460 [5]": {"test_system": "NCI-H460", "assay": "Induction of cell cycle arrest in human NCI-H460 cells assessed as accumulation of cells at G2-M phase at 3 micromol/L incubated for 24 hrs by propidium iodide staining based flow cytometry analysis (reference value: 19.8 %)", "assay_type": "functional", "conditions": "dose 3 µmol/L, at 3 µM"}, "NHDF [6]": {"test_system": "NHDF", "assay": "Induction of cell cycle arrest in human HDF cells assessed as accumulation of cells at G1 phase at 1 micromol/L incubated for 72 hrs by propidium iodide staining based flow cytometry analysis (reference value: 85.6 %)", "assay_type": "toxicity", "conditions": "1 µM, dose 1 µmol/L", "summary_of_the_method": "(§1)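 Cells seeded in six-well plates at densities that keep them in log growth (HDF 120,000, 60,000 or 30,000; H460 100,000, 50,000 or 25,000 per well for 24, 48 or 72 h). Treated with 1 or 3 μmol/L. Floating and adherent cells collected, ethanol-fixed, permeabilized with Triton X-100 and stained with propidium iodide. DNA content read by flow cytometry as % singlet cells.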"}, "NCI-H460 [7]": {"test_system": "NCI-H460", "assay": "Induction of cell cycle arrest in human NCI-H460 cells assessed as accumulation of cells at Sub-2N phase at 1 micromol/L incubated for 72 hrs by propidium iodide staining based flow cytometry analysis (reference value: 2.1 %)", "assay_type": "functional", "conditions": "dose 1 µmol/L, at 1 µM"}, "NHDF [8]": {"test_system": "NHDF", "assay": "Induction of cell cycle arrest in human HDF cells assessed as accumulation of cells at S phase at 3 micromol/L incubated for 72 hrs by propidium iodide staining based flow cytometry analysis (reference value: 3.6 %)", "assay_type": "toxicity", "conditions": "3 µM, dose 3 µmol/L", "summary_of_the_method": "as §1"}, "NCI-H460 [9]": {"test_system": "NCI-H460", "assay": "Induction of cell cycle arrest in human NCI-H460 cells assessed as accumulation of cells at Sub-2N phase at 3 micromol/L incubated for 72 hrs by propidium iodide staining based flow cytometry analysis (reference value: 2.1 %)", "assay_type": "functional", "conditions": "dose 3 µmol/L, at 3 µM"}, "[10]": {"assay": "Selectivity ratio of IC50 for cytotoxicity against human HDF cells to IC50 for antiproliferative activity against human NCI-N87 cells", "assay_type": "toxicity, cell-based", "conditions": "HDF cells versus NCI-N87 cells, read-out: Ratio IC50"}, "NCI-H460 [11]": {"test_system": "NCI-H460", "assay": "Induction of cell cycle arrest in human NCI-H460 cells assessed as accumulation of cells at Sub-2N phase at 1 micromol/L incubated for 48 hrs by propidium iodide staining based flow cytometry analysis (reference value: 2.5 %)", "assay_type": "functional", "conditions": "dose 1 µmol/L, at 1 µM"}, "NCI-H460 [12]": {"test_system": "NCI-H460", "assay": "Induction of cell cycle arrest in human NCI-H460 cells assessed as accumulation of cells at >4N phase at 3 micromol/L incubated for 48 hrs by propidium iodide staining based flow cytometry analysis (reference value: 0.9 %)", "assay_type": "functional", "conditions": "dose 3 µmol/L, at 3 µM", "summary_of_the_method": "as §1"}, "NCI-H460 [13]": {"test_system": "NCI-H460", "assay": "Induction of cell cycle arrest in human NCI-H460 cells assessed as accumulation of cells at S phase at 1 micromol/L incubated for 24 hrs by propidium iodide staining based flow cytometry analysis (reference value: 23.2 %)", "assay_type": "functional", "conditions": "dose 1 µmol/L, at 1 µM"}, "NCI-H460 [14]": {"test_system": "NCI-H460", "assay": "Induction of cell cycle arrest in human NCI-H460 cells assessed as accumulation of cells at G1 phase at 1 micromol/L incubated for 24 hrs by propidium iodide staining based flow cytometry analysis (reference value: 45.5 %)", "assay_type": "functional", "conditions": "dose 1 µmol/L, at 1 µM", "summary_of_the_method": "as §1"}, "NCI-H460 [15]": {"test_system": "NCI-H460", "assay": "Induction of cell cycle arrest in human NCI-H460 cells assessed as accumulation of cells at G1 phase at 3 micromol/L incubated for 24 hrs by propidium iodide staining based flow cytometry analysis (reference value: 45.5 %)", "assay_type": "functional", "conditions": "dose 3 µmol/L, at 3 µM", "summary_of_the_method": "as §1"}, "NHDF [16]": {"test_system": "NHDF", "assay": "Induction of cell cycle arrest in human HDF cells assessed as accumulation of cells at >4N phase at 1 micromol/L incubated for 72 hrs by propidium iodide staining based flow cytometry analysis (reference value: 1.4 %)", "assay_type": "toxicity", "conditions": "1 µM, dose 1 µmol/L", "summary_of_the_method": "as §1"}, "NCI-H460 [17]": {"test_system": "NCI-H460", "assay": "Induction of apoptosis in human NCI-H460 cells assessed as PARP cleavage at 5 micromol/L incubated for 22 to 72 hrs by Western blotting analysis", "assay_type": "functional, cell-based", "conditions": "dose 5.0 µmol/L, time 22-72 hrs", "summary_of_the_method": "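H460 cells seeded at 320,000 per well in six-well plates and given 5 μmol/L for 22, 30, 46, 55 and 72 h. Lysed in caspase assay buffer, run on 4–12% Bis-Tris gels and immunoblotted with an anti-PARP antibody that detects both the 116-kDa intact protein and the 85-kDa fragment.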"}, "[18]": {"assay": "Inhibition of p53-PLK1 in human HeLa cells assessed as inhibition of p53 phosphorylation at Ser15 residue by ELISA analysis", "assay_type": "cell-based", "summary_of_the_method": "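HeLa Tet-On cells carrying tet-inducible p53-PLK1 kinase-domain fusion (T210D), induced overnight with 125 ng/mL doxycycline; ten 3-fold dilutions (30–0.00152 μmol/L final, 0.3% DMSO, 5% serum) for 1 h. Lysates captured on anti-p53-coated plates overnight at 4°C; phospho-Ser15 and total p53 detected with HRP secondary/TMB, A450. IC50 from curve fit.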"}, "NCI-H460 [19]": {"test_system": "NCI-H460", "assay": "Induction of cell cycle arrest in human NCI-H460 cells assessed as accumulation of cells at S phase at 3 micromol/L incubated for 72 hrs by propidium iodide staining based flow cytometry analysis (reference value: 17.8 %)", "assay_type": "functional", "conditions": "dose 3 µmol/L, at 3 µM"}, "MES-SA": {"test_system": "MES-SA", "assay": "Antiproliferative activity against human MES-SA cells assessed as inhibition of cell growth", "assay_type": "functional, cell-based", "summary_of_the_method": "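Cells grown 3 days in 96-well plates, seeded so vehicle controls stay in log growth (MES-SA/DX5 7,000, MES-SA 6,000, HDF 5,000 per well). Exposed to 3-fold dilutions, 30–0.00152 μmol/L, in medium with 5% FBS, 50 μg/mL gentamicin and 0.3% (v/v) DMSO. HDF medium was low-glucose DMEM; MES-SA lines used McCoy's 5A.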"}, "NHDF [20]": {"test_system": "NHDF", "assay": "Induction of cell cycle arrest in human HDF cells assessed as accumulation of cells at G2-M phase at 3 micromol/L incubated for 48 hrs by propidium iodide staining based flow cytometry analysis (reference value: 14.3 %)", "assay_type": "toxicity", "conditions": "3 µM, dose 3 µmol/L", "summary_of_the_method": "as §1"}, "[21]": {"molecular_target": "Platelet-derived growth factor receptor beta (Homo sapiens, UniProt P09619)", "sequence (P09619 whole entry)": "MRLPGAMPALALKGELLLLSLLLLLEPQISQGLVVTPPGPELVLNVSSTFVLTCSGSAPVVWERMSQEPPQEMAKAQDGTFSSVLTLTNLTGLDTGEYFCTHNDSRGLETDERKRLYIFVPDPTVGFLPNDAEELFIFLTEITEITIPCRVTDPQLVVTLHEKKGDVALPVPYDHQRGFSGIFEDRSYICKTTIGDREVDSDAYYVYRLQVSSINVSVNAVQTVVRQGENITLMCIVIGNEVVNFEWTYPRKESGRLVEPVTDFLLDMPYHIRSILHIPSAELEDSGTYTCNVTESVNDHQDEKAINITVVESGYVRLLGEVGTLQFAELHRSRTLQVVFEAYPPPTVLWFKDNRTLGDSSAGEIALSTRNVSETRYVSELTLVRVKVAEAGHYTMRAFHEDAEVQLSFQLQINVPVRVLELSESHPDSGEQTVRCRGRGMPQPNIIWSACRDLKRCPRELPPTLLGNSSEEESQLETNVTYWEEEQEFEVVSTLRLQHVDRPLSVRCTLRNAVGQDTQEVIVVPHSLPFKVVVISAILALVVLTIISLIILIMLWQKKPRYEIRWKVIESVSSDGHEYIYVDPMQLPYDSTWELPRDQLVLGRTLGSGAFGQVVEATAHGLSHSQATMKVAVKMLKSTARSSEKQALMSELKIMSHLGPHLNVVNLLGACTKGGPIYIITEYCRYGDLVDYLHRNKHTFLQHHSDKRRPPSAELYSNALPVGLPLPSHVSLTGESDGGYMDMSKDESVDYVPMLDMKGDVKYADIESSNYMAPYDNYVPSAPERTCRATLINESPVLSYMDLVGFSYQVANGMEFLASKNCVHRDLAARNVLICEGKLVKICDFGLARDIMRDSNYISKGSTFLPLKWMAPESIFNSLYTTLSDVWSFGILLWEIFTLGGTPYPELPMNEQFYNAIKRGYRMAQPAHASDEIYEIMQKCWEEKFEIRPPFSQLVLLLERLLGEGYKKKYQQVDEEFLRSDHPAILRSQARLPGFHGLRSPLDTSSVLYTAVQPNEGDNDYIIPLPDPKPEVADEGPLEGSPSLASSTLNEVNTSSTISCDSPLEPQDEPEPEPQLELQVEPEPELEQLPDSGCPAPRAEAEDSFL", "assay": "Inhibition of PDGFR1beta (unknown origin)"}},
  "note": "Activity calls are given as the source filed them. No cut-off for these calls is given here.",
  "data": [
    {"smiles": "COc1cc2ncn(-c3cc(OCc4ccccc4C(F)(F)F)c(C(N)=O)s3)c2cc1OC", "note": "[GW843682X]", "values": [
      {"measurement": "Activity", "setting": "NCI-H460 [1]", "value": 11.6, "unit": "%"},
      {"measurement": "selectivity ratio", "setting": "[2]", "value": 8.8},
      {"measurement": "Activity", "setting": "NHDF [3]", "value": "Toxic"},
      {"measurement": "Activity", "setting": "NCI-H460 [4]", "value": "Active"},
      {"measurement": "Activity", "setting": "NCI-H460 [5]", "value": 37.7, "unit": "%"},
      {"measurement": "Activity", "setting": "NHDF [6]", "value": 66.2, "unit": "%"},
      {"measurement": "Activity", "setting": "NCI-H460 [7]", "value": 16, "unit": "%"},
      {"measurement": "Activity", "setting": "NHDF [8]", "value": 8, "unit": "%"},
      {"measurement": "Activity", "setting": "NCI-H460 [9]", "value": 30, "unit": "%"},
      {"measurement": "selectivity ratio", "setting": "[10]", "value": "> 10"},
      {"measurement": "Activity", "setting": "NCI-H460 [11]", "value": 14.4, "unit": "%"},
      {"measurement": "Activity", "setting": "NCI-H460 [12]", "value": 35.9, "unit": "%"},
      {"measurement": "Activity", "setting": "NCI-H460 [13]", "value": 18.2, "unit": "%"},
      {"measurement": "Activity", "setting": "NCI-H460 [14]", "value": 27.3, "unit": "%"},
      {"measurement": "Activity", "setting": "NCI-H460 [15]", "value": 7.8, "unit": "%"},
      {"measurement": "Activity", "setting": "NHDF [16]", "value": 3.5, "unit": "%"},
      {"measurement": "Activity", "setting": "NCI-H460 [17]", "value": "Active"},
      {"measurement": "IC50", "setting": "[18]", "value": 0.14, "unit": "µM"},
      {"measurement": "Activity", "setting": "NCI-H460 [19]", "value": 3.6, "unit": "%"},
      {"measurement": "IC50", "setting": "MES-SA", "value": 0.21, "unit": "µM"},
      {"measurement": "Activity", "setting": "NHDF [20]", "value": 61.2, "unit": "%"},
      {"measurement": "IC50", "setting": "[21]", "value": 0.16, "unit": "µM"}
    ]}
  ]
}
